Measured values from ChEMBL document CHEMBL1157795, “Structure-activity relationship of an ozonide carboxylic acid (OZ78) against Fasciola hepatica” (2010).
Active and inactive are the calls of the source. No cut-off for these calls is given here.

Tests used:
Fasciola hepatica [1] = test: Antiparasitic activity against Fasciola hepatica infected in rat assessed as reduction in worm burden at 100 mg/kg, po administered as single dose measured after 6 days post treatment; type: functional; set-up: scale not given: the % may be the effect or the level left
In short: (§1)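 Female Wistar rats (~100 g) infected with ~20 F. hepatica metacercariae each; at 8 weeks post-infection given a single 100 mg/kg oral dose as suspension in 7% (v/v) Tween 80 / 3% (v/v) EtOH. Killed by CO2 on day 6 post-treatment; adult flukes recovered from bile ducts and livers. Mean total worm burden compared with untreated controls; cures scored; Kruskal-Wallis test, 5% level.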

Fasciola hepatica [2] = test: Antiparasitic activity against Fasciola hepatica infected in rat assessed as induction of cure at 100 mg/kg, po administered as single dose measured after 6 days post; type: functional, organism-based; set-up: dose 100 mg/kg; in short: as §1
Fasciola hepatica [3] = test: Antiparasitic activity against Fasciola hepatica infected in rat assessed as reduction in worm burden at 50 mg/kg, po administered as single dose measured after 6 days post treatment; type: functional; set-up: scale not given: the % may be the effect or the level left
In short: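 Female Wistar rats (~100 g), each infected with ~20 F. hepatica metacercariae, dosed orally once at 8 weeks post-infection with 50 mg/kg suspended in 7% (v/v) Tween 80 plus 3% (v/v) EtOH. Day 6 after treatment: CO2 sacrifice, adult flukes counted from bile ducts and liver. Worm burden reduction versus untreated control rats (mean totals); Kruskal-Wallis significance.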

Row | SMILES | Activity (Fasciola hepatica [1]) [%] | Activity (Fasciola hepatica [2]) | Activity (Fasciola hepatica [3]) [%]
1 | O=C(O)C(=O)NC[C@H]1CC[C@]2(CC1)OO[C@]1(O2)C2CC3CC(C2)CC1C3 | 14 | inactive | –
2 | O=C(O)C[C@@H]1CCC[C@]2(C1)OOC1(O2)C2CC3CC(C2)CC1C3 (relative stereo) | 90 | – | –
3 | O=C(O)C[C@H]1CC[C@]2(CC1)OO[C@]1(O2)C2CCCC1CCC2 | 51 | inactive | –
4 | O=C(O)C[C@H]1CC[C@@]2(CC1)C[C@@]1(OO2)C2CC3CC(C2)CC1C3 | 7 | inactive | –
5 | N=C(N)NC(=O)C[C@H]1CC[C@]2(CC1)OO[C@]1(O2)C2CC3CC(C2)CC1C3 | 0 | inactive | –
6 | O=C(O)CNC(=O)C[C@H]1CC[C@]2(CC1)OO[C@]1(O2)C2CC3CC(C2)CC1C3 | 86 | – | –
7 | CS(=O)(=O)NC(=O)C[C@H]1CC[C@]2(CC1)OO[C@]1(O2)C2CC3CC(C2)CC1C3 | 100 | Active | –
8 | O=C(O)C[C@H]1CC[C@]2(CC1)OO[C@@]1(CCCCC1)O2 | 0 | inactive | –
9 | O=C(O)CC[C@H]1CC[C@]2(CC1)OO[C@]1(O2)C2CC3CC(C2)CC1C3 | 14 | inactive | –
10 | O=C(O)C[C@H]1CC[C@]2(CC1)OO[C@]1(O2)C2CC3CC1CC(C2)C3F (some centres not stated) | 76 | – | –
11 | O=C(O)C[C@H]1CC[C@]2(CC1)OC[C@]1(O2)C2CC3CC(C2)CC1C3 | 0 | inactive | –
12 | NC(=O)C[C@H]1CC[C@]2(CC1)OO[C@]1(O2)C2CC3CC(C2)CC1C3 | 7 | inactive | –
13 | O=C(O)C[C@H]1CC[C@]2(CC1)OO[C@]1(O2)C2CC3CC1C[C@@](F)(C3)C2 | 80 | – | –
14 | O=C(O)C[C@H]1CC[C@]2(CC1)OO[C@]1(O2)C2CC3CC1CC(C2)C3(F)F | 80 | inactive | –
15 | O=C(C[C@H]1CC[C@]2(CC1)OO[C@]1(O2)C2CC3CC(C2)CC1C3)NO | 34 | inactive | –
16 | O=C(C[C@H]1CC[C@]2(CC1)OO[C@]1(O2)C2CC3CC(C2)CC1C3)NCCS(=O)(=O)[O-].[Na+] | 0 | inactive | –
17 | O=C(C[C@H]1CC[C@]2(CC1)OO[C@]1(O2)C2CC3CC(C2)CC1C3)N1CCNCC1 | 0 | inactive | –
18 | CCOP(=O)([O-])C[C@H]1CC[C@]2(CC1)OO[C@]1(O2)C2CC3CC(C2)CC1C3.[K+] | 16 | inactive | –
19 | O=C(O)C[C@H]1CC[C@]2(CC1)OO[C@]1(O2)C2CC3CC(C2)CC1C3 | 100 | Active | –
20 | O=C(O)C(C(=O)O)[C@H]1CC[C@]2(CC1)OO[C@]1(O2)C2CC3CC(C2)CC1C3 | 0 | inactive | –
21 | CCOC(=O)C[C@H]1CC[C@]2(CC1)OO[C@]1(O2)C2CC3CC(C2)CC1C3 | – | – | 36
22 | NNC(=O)C[C@H]1CC[C@]2(CC1)OO[C@]1(O2)C2CC3CC(C2)CC1C3 | 12 | inactive | –
23 | O=C([O-])CN1CC[C@]2(CC1)OO[C@]1(O2)C2CC3CC(C2)CC1C3.[Na+] | 0 | inactive | –
24 | O=C(O)C[C@H]1CCCC[C@@]12OOC1(O2)C2CC3CC(C2)CC1C3 (some centres not stated) | 46 | inactive | –
25 | O=C(O)[C@H]1CC[C@]2(CC1)OO[C@]1(O2)C2CC3CC(C2)CC1C3 | 52 | – | –
26 | O=C(O)C[C@H]1CC[C@@]2(CC1)OO[C@@]1(O2)C2CC3CC(C2)CC1C3 | 95 | – | –
27 | COC(=O)C[C@H]1CC[C@]2(CC1)OO[C@]1(O2)C2CC3CC(C2)CC1C3 | 99 | – | –
28 | C[C@H]1[C@H](OC(=O)CCC(=O)O)O[C@@H]2O[C@@]3(C)CC[C@H]4[C@H](C)CC[C@@H]1[C@@]24OO3 [ARTESUNATE] | 30 | – | –
